From ChEMBL document CHEMBL3045952, “Design, synthesis, and fungicidal activity of novel analogues of pyrrolnitrin” (J Agric Food Chem, 2009)
Converted amounts (≈) assume the structure as drawn.

Assays:
[1] = test system: Botryosphaeria berengeriana; assay: Fungicidal activity against Botryosphaeria berengeriana assessed as mycelium growth inhibition at 50 ug/mL by mycelium growth rate method; format: functional; conditions: read-out: GI
Method in brief: (§1)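 In vitro mycelium growth rate method, with fenpiclonil as control. Compounds were tested at 50, 20 and 10 μg mL-1. Mycelial diameters were measured once the mycelia had grown completely. Inhibition (%) = (D1 − D2)/D1 × 100, where D1 is the mean mycelial diameter in the blank and D2 is the mean diameter with compound.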

Mycosphaerella arachidis [2] = assay: Fungicidal activity against Mycosphaerella arachidis assessed as mycelium growth inhibition by mycelium growth rate method; format: functional, organism-based
Method in brief: (§2)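 EC50 was calculated by the […] from in vitro growth-rate inhibition ratios. Inhibition (%) = (D1 − D2)/D1 × 100, taken from mean mycelial diameters of the blank (D1) and the treated plates (D2) once mycelia had grown completely. Fenpiclonil served as control.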

Alternaria solani [3] = assay: Fungicidal activity against Alternaria solani assessed as mycelium growth inhibition at 50 ug/mL by mycelium growth rate method; format: functional; conditions: read-out: GI; method in brief: as §1
Fusarium graminearum [4] = assay: Fungicidal activity against Fusarium graminearum assessed as mycelium growth inhibition at 50 ug/mL by mycelium growth rate method; format: functional; conditions: read-out: GI; method in brief: as §1
Mycosphaerella arachidis [5] = assay: Fungicidal activity against Mycosphaerella arachidis assessed as mycelium growth inhibition at 50 ug/mL by mycelium growth rate method; format: functional; conditions: read-out: GI; method in brief: as §1
[6] = test system: Botryosphaeria berengeriana; assay: Fungicidal activity against Botryosphaeria berengeriana assessed as mycelium growth inhibition by mycelium growth rate method; format: functional, organism-based; method in brief: as §2
Fusarium oxysporum [7] = assay: Fungicidal activity against Fusarium oxysporum assessed as mycelium growth inhibition at 50 ug/mL by mycelium growth rate method; format: functional; conditions: read-out: GI; method in brief: as §1
Alternaria solani [8] = assay: Fungicidal activity against Alternaria solani assessed as mycelium growth inhibition by mycelium growth rate method; format: functional, organism-based; method in brief: as §2
Fusarium oxysporum [9] = assay: Fungicidal activity against Fusarium oxysporum assessed as mycelium growth inhibition by mycelium growth rate method; format: functional, organism-based; method in brief: as §2
Fusarium graminearum [10] = assay: Fungicidal activity against Fusarium graminearum assessed as mycelium growth inhibition by mycelium growth rate method; format: functional, organism-based; method in brief: as §2
Fusarium graminearum [11] = assay: Fungicidal activity against Fusarium graminearum assessed as mycelium growth inhibition at 20 ug/mL by mycelium growth rate method; format: functional; conditions: read-out: GI; method in brief: as §1
[12] = test system: Botryosphaeria berengeriana; assay: Fungicidal activity against Botryosphaeria berengeriana assessed as mycelium growth inhibition at 10 ug/mL by mycelium growth rate method; format: functional; conditions: read-out: GI; method in brief: as §1
Alternaria solani [13] = assay: Fungicidal activity against Alternaria solani assessed as mycelium growth inhibition at 20 ug/mL by mycelium growth rate method; format: functional; conditions: read-out: GI; method in brief: as §1
Mycosphaerella arachidis [14] = assay: Fungicidal activity against Mycosphaerella arachidis assessed as mycelium growth inhibition at 10 ug/mL by mycelium growth rate method; format: functional; conditions: read-out: GI; method in brief: as §1
Alternaria solani [15] = assay: Fungicidal activity against Alternaria solani assessed as mycelium growth inhibition at 10 ug/mL by mycelium growth rate method; format: functional; conditions: read-out: GI; method in brief: as §1
Fusarium graminearum [16] = assay: Fungicidal activity against Fusarium graminearum assessed as mycelium growth inhibition at 10 ug/mL by mycelium growth rate method; format: functional; conditions: read-out: GI; method in brief: as §1
Mycosphaerella arachidis [17] = assay: Fungicidal activity against Mycosphaerella arachidis assessed as mycelium growth inhibition at 20 ug/mL by mycelium growth rate method; format: functional; conditions: read-out: GI; method in brief: as §1
Fusarium oxysporum [18] = assay: Fungicidal activity against Fusarium oxysporum assessed as mycelium growth inhibition at 10 ug/mL by mycelium growth rate method; format: functional; conditions: read-out: GI; method in brief: as §1
Fusarium oxysporum [19] = assay: Fungicidal activity against Fusarium oxysporum assessed as mycelium growth inhibition at 20 ug/mL by mycelium growth rate method; format: functional; conditions: read-out: GI; method in brief: as §1
[20] = test system: Botryosphaeria berengeriana; assay: Fungicidal activity against Botryosphaeria berengeriana assessed as mycelium growth inhibition at 20 ug/mL by mycelium growth rate method; format: functional; conditions: read-out: GI; method in brief: as §1

Row | Structure (SMILES) | inhibition of growth at 50 µg/mL [1] [%] | EC50 (Mycosphaerella arachidis [2]) [µg/mL] | inhibition of growth at 50 µg/mL (Alternaria solani [3]) [%] | inhibition of growth at 50 µg/mL (Fusarium graminearum [4]) [%] | inhibition of growth at 50 µg/mL (Mycosphaerella arachidis [5]) [%] | EC50 [6] [µg/mL] | inhibition of growth at 50 µg/mL (Fusarium oxysporum [7]) [%] | EC50 (Alternaria solani [8]) [µg/mL] | EC50 (Fusarium oxysporum [9]) [µg/mL] | EC50 (Fusarium graminearum [10]) [µg/mL] | inhibition of growth at 20 µg/mL (Fusarium graminearum [11]) [%] | inhibition of growth at 10 µg/mL [12] [%] | inhibition of growth at 20 µg/mL (Alternaria solani [13]) [%] | inhibition of growth at 10 µg/mL (Mycosphaerella arachidis [14]) [%] | inhibition of growth at 10 µg/mL (Alternaria solani [15]) [%] | inhibition of growth at 10 µg/mL (Fusarium graminearum [16]) [%] | inhibition of growth at 20 µg/mL (Mycosphaerella arachidis [17]) [%] | inhibition of growth at 10 µg/mL (Fusarium oxysporum [18]) [%] | inhibition of growth at 20 µg/mL (Fusarium oxysporum [19]) [%] | inhibition of growth at 20 µg/mL [20] [%]
1 | O=[N+]([O-])c1cc([N+](=O)[O-])c(-c2ccsc2)cc1F | 100 | 7.16 (≈ 26.7 µM) | 68 | 100 | 100 | 4.41 (≈ 16.4 µM) | 100 | 25.2 (≈ 94 µM) | 4.42 (≈ 16.5 µM) | 27.5 (≈ 103 µM) |  |  |  |  |  |  |  |  |  | 
2 | O=[N+]([O-])c1c(Cl)c(Cl)cc(Cl)c1-c1ccsc1 | 90 | > 50 | 49 | 47 | 50 | 36.7 (≈ 119 µM) | 36 | > 50 | > 50 | > 50 |  |  |  |  |  |  |  |  |  | 
3 | N#Cc1c[nH]cc1-c1cccc(Cl)c1Cl [FENPICLONIL] | 100 |  | 100 | 100 | 100 |  | 18 |  | > 50 |  |  |  |  |  |  |  |  |  |  | 
4 | O=[N+]([O-])c1cc(-c2ccccc2[N+](=O)[O-])cs1 | 20 |  | 22 | 25 | 20 |  | 0 |  |  |  | 7 | 0 | 16 | 8 | 6 | 1 | 16 | 0 | 0 | 9
5 | O=[N+]([O-])c1cc(-c2c(Cl)cc(Cl)c(Cl)c2[N+](=O)[O-])cs1 | 24 |  | 34 | 0 | 35 |  | 4 |  |  |  | 0 | 0 | 26 | 5 | 17 | 0 | 20 | 0 | 0 | 10
6 | O=[N+]([O-])c1cc(Cl)cc(Cl)c1-c1ccsc1 | 82 |  | 60 | 39 | 25 |  | 87 |  |  |  | 26 | 42 | 55 | 0 | 20 | 8 | 18 | 56 | 81 | 72
7 | O=[N+]([O-])c1cc(-c2c(Cl)cc(Cl)cc2[N+](=O)[O-])cs1 | 25 |  | 41 | 24 | 27 |  | 39 |  |  |  | 16 | 10 | 32 | 5 | 25 | 8 | 16 | 21 | 32 | 17
8 | O=[N+]([O-])c1cc(F)ccc1-c1ccsc1 | 80 |  | 55 | 39 | 0 |  | 75 |  |  |  | 30 | 0 | 35 | 0 | 10 | 8 | 0 | 0 | 50 | 20
9 | O=[N+]([O-])c1cc(F)c(Cl)cc1-c1ccsc1[N+](=O)[O-] | 42 |  | 61 | 20 | 18 |  | 39 |  |  |  | 4 | 12 | 54 | 0 | 48 | 0 | 5 | 14 | 28 | 36
